Activity calls are given as the source filed them. The calls are words filed in the database; no cut-off is given here.
Tests used:
[1] = biological target: T1, Hypoxia inducible factors; HIF-1-alpha, HIF-2-alpha (Homo sapiens, UniProt Q16665+Q99814); assay: Inhibition of HIF1 in human HEK293T cells transfected with pGL3-5HRE-VEGF and pRL-SV40 after 24 hrs by dual luciferase reporter assay relative to normoxic condition; assay type: cell-based; parameters: concentration or dose not given beside the values; details: HEK-293T, concentration not given here
[2] = Cytotoxicity against human HEK293T cells assessed as survival rate at 10 uM after 24 hrs by MTT assay; assay type: cell-based, HEK-293T; details: read-out: Survival
Method in brief: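 HEK-293T cells seeded at 1×10^4 cells/well and grown 24 h, then exposed under hypoxia for 24 h to serially diluted compounds (0.005–10 μM). MTT added and incubated 4 h at 37 °C. Formazan dissolved in DMSO, absorbance read at 540 nm. Survival expressed as % of cells. Three independent experiments.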

[3] = biological target: T1, Hypoxia inducible factors; HIF-1-alpha, HIF-2-alpha; assay: Inhibition of HIF1 in human HEK293T cells transfected with pGL3-5HRE-VEGF and pRL-SV40 after 24 hrs by dual luciferase reporter assay; assay type: cell-based; details: hek-293t
Method in brief: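 HEK-293T cells seeded at 5×10^3/well, attached 24 h, then co-transfected with pGL3-5HRE-VEGF firefly luciferase reporter (five HRE copies from human VEGF promoter) and pRL-SV40 Renilla plasmid. Serially diluted compounds applied under 1% O2 for 24 h post-transfection. Dual-Glo read-out, firefly then Renilla luminescence, each after 10 min; firefly normalized to Renilla (RLU). Three independent experiments, mean ± SD.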

[4] = biological target: Aryl hydrocarbon receptor nuclear translocator (Homo sapiens) (UniProt P27540); assay: Inhibition of HIF1beta in HEK293T cells under hypoxic condition at 1 uM after 24 hrs by Western blot analysis; assay type: cell-based; details: HEK-293T
Aryl hydrocarbon receptor nuclear translocator (Homo sapiens), sequence (P27540 whole entry): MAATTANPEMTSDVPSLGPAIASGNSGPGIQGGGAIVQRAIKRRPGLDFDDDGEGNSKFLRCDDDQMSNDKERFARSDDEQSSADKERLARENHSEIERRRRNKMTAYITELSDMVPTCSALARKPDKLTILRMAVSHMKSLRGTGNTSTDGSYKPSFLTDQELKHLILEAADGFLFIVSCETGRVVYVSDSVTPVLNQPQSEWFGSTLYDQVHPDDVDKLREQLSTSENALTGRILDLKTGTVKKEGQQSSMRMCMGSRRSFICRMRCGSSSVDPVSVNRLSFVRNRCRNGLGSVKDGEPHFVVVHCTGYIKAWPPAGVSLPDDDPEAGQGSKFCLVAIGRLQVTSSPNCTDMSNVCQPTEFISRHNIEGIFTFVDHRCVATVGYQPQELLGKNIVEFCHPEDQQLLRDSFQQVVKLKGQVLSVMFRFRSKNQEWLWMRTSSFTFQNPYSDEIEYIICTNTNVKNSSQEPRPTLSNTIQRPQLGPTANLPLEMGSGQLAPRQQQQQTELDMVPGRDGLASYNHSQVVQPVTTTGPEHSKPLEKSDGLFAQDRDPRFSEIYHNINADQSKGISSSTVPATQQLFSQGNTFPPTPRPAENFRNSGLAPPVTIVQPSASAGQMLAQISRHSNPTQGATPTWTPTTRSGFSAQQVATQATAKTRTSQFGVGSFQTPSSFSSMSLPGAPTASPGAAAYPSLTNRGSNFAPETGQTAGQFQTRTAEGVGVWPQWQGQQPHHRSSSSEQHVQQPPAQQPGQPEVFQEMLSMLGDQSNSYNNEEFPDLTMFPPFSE
Method in brief: (§1)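 HEK-293T cells held under hypoxia (1% O2) or normoxia for 24 h with or without 1 μM compound. Total protein lysates run on SDS-PAGE, transferred to nitrocellulose, blocked in 5% skim milk/TBS-0.1% Tween-20. Probed overnight at 4 °C with primary antibodies (HIF-1α, HIF-1β, Cdk6), then HRP secondary. Chemiluminescent detection, β-actin as loading control.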

[5] = biological target: Hypoxia-inducible factor 1-alpha (Homo sapiens) (UniProt Q16665); assay: Inhibition of HIF1alpha in human HEK293T cells assessed as decrease of VEGF mRNA expression under hypoxic condition at 1 uM after 24 hrs by RT-PCR analysis; assay type: cell-based; details: HEK-293T
Hypoxia-inducible factor 1-alpha (Homo sapiens), sequence (Q16665 whole entry, looked up): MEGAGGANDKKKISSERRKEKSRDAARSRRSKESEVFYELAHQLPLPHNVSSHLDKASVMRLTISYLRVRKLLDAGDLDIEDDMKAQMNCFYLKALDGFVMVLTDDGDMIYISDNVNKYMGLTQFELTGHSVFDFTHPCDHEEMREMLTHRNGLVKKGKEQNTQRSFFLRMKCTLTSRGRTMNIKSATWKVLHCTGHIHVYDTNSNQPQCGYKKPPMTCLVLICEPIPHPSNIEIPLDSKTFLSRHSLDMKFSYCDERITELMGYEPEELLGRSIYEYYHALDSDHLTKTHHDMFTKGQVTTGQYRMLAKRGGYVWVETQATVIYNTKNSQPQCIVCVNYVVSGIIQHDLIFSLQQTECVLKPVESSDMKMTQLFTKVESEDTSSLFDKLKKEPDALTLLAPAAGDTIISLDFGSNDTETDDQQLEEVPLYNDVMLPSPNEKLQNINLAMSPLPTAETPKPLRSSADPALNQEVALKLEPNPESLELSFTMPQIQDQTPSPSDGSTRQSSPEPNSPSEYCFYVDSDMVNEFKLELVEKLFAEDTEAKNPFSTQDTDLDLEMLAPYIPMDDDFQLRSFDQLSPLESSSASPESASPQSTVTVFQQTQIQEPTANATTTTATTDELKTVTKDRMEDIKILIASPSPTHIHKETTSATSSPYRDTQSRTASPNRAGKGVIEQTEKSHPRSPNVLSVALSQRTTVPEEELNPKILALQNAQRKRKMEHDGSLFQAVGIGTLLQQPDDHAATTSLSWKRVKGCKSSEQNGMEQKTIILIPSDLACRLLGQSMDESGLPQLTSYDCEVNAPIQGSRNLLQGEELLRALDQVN
Method in brief: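 HEK-293T cells given 1 μM compound under hypoxia for 24 h, with a normoxic control. VEGF mRNA measured by real-time PCR on 10-fold diluted cDNA with gene-specific primers. Cycling: 50 °C 2 min, 95 °C 10 min, then 40 cycles of 95 °C 15 s and 60 °C 1 min. Mean CT normalized to β-actin.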

[6] = biological target: Hypoxia-inducible factor 1-alpha (Homo sapiens) (UniProt Q16665); assay: Inhibition of HIF1alpha in human HEK293T cells assessed as decrease of Cdk6 expression under hypoxic condition at 1 uM after 24 hrs by Western blot analysis; assay type: cell-based; details: HEK-293T; method in brief: as §1
[7] = biological target: Hypoxia-inducible factor 1-alpha (Homo sapiens) (UniProt Q16665); assay: Inhibition of HIF-1 alpha in human HEK293T cells under hypoxic condition at 1 uM after 24 hrs by Western blot analysis; assay type: cell-based; details: HEK-293T; method in brief: as §1

SMILES	inhibition [1] [%]	viability at 24 h, 10 µM [2] [%]	IC50 [3] [nM]	inhibition [4]	inhibition [5]	inhibition [6]	inhibition [7]
COc1ccc([C@@H](OC)[C@@H](C)Oc2ccc([C@H]3O[C@H](c4ccc(O[C@H](C)[C@H](OC)c5ccc(OC)c(OC)c5)c(OC)c4)[C@H](C)[C@H]3C)cc2OC)cc1OC	102	> 80	430				
COc1ccc(C(=O)[C@@H](C)Oc2ccc([C@H]3O[C@H](c4ccc(O[C@H](C)C(=O)c5ccc(OC)c(O)c5)c(OC)c4)[C@H](C)[C@H]3C)cc2OC)cc1O	78	> 80	2110				
COc1cc([C@H]2O[C@H](c3ccc(O[C@H](C)[C@H](O)c4ccccc4)c(OC)c3)[C@H](C)[C@H]2C)ccc1O[C@H](C)[C@H](O)c1ccccc1	79	> 80	590				
COc1ccc(C(=O)[C@@H](C)Oc2ccc([C@H]3O[C@H](c4ccc(OC)c(OC)c4)[C@H](C)[C@H]3C)cc2OC)cc1OC	82	> 80	3700				
COc1ccc(C(=O)COc2cc(C(=O)[C@@H](C)Oc3ccc([C@H]4O[C@H](c5ccc(O[C@H](C)C(=O)c6ccc(OC)c(OCC(=O)c7ccc(OC)c(OC)c7)c6)c(OC)c5)[C@H](C)[C@H]4C)cc3OC)ccc2OC)cc1OC	36	> 80					
COc1ccc(C(=O)[C@@H](C)Oc2ccc([C@H]3O[C@H](c4ccc(O[C@H](C)C(=O)c5ccc(OC)c(OC)c5)c(OC)c4)[C@H](C)[C@H]3C)cc2OC)cc1OC	114	> 80	910				
COc1ccc([C@H](COc2ccc([C@H]3O[C@H](c4ccc(OC[C@H](OC)c5ccc(OC)c(OC)c5)c(OC)c4)[C@H](C)[C@H]3C)cc2OC)OC)cc1OC	87	> 80	1930				
COc1ccc(C(=O)COc2ccc([C@H]3O[C@H](c4ccc(OCC(=O)c5ccc(OC)c(OC)c5)c(OC)c4)[C@H](C)[C@H]3C)cc2OC)cc1OC	93	> 80	350	inactive	Active	Active	Active
COc1ccc([C@@H](O)COc2ccc([C@H]3O[C@H](c4ccc(OC[C@H](O)c5ccc(OC)c(OC)c5)c(OC)c4)[C@H](C)[C@H]3C)cc2OC)cc1OC	94	> 80	380				
COc1cc([C@H]2O[C@H](c3ccc(O[C@H](C)C(=O)c4ccccc4)c(OC)c3)[C@H](C)[C@H]2C)ccc1O[C@H](C)C(=O)c1ccccc1	101	> 80	690	inactive	Active	Active	Active
COc1ccc(CCOc2ccc([C@H]3O[C@H](c4ccc(OCCc5ccc(OC)c(OC)c5)c(OC)c4)[C@H](C)[C@H]3C)cc2OC)cc1OC	64	> 80	1440				
COc1ccc([C@@H](O)[C@@H](C)Oc2ccc([C@H]3O[C@H](c4ccc(OC)c(OC)c4)[C@H](C)[C@H]3C)cc2OC)cc1OC	113	> 80	320	inactive	Active	Active	Active

From ChEMBL document CHEMBL3621119, “Synthesis and Biological Evaluation of Manassantin Analogues for Hypoxia-Inducible Factor 1α Inhibition” (J Med Chem, 2015)
